Data as given in ChEMBL document CHEMBL5058577, “EUbOPEN Chemogenomics Library 2 (Multiplex)” (2022).

System: HEK-293T
Assay: Multiplex assay against HEK293T
Format: toxicity, cell-based
Details: human
Procedure, shortened: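 Values for tubulin, mitochondrial-mass and membrane-permeability phenotypes are per cents of cells with healthy nuclei. These cells were identified by CellPathfinder machine-learning gating of live cells that had been stained at seeding with Hoechst33342, BioTracker Green Microtubule Cytoskeleton Dye, MitoTracker Red and Annexin V Alexa Fluor 680 and imaged on a CQ1 microscope at 37°C and 5% CO2 after compound addition. The gating first set Hoechst high-intensity objects apart from normal cells, then split normal cells into healthy, pyknosed or fragmented nuclei, and pyknosed cells into mitotic or apoptotic.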

[1] = 12 h, 1 µM, compound concentration 1 uM, replicate 1
[2] = 12 h, 1 µM, compound concentration 1 uM, replicate 2
[3] = 12 h, 10 µM, compound concentration 10 uM, replicate 1
[4] = 12 h, 10 µM, compound concentration 10 uM, replicate 2
[5] = 24 h, 1 µM, compound concentration 1 uM, replicate 1
[6] = 24 h, 1 µM, compound concentration 1 uM, replicate 2
[7] = 24 h, 10 µM, compound concentration 10 uM, replicate 1
[8] = 24 h, 10 µM, compound concentration 10 uM, replicate 2
[9] = 48 h, 1 µM, compound concentration 1 uM, replicate 1
[10] = 48 h, 1 µM, compound concentration 1 uM, replicate 2
[11] = 48 h, 10 µM, compound concentration 10 uM, replicate 1
[12] = 48 h, 10 µM, compound concentration 10 uM, replicate 2

For `CCc1cc2cc(NS(=O)(=O)c3ccc(C#N)cc3)ccc2n(CC)c1=O`, the “Population Apoptotic (%)” value [1] was 43%, the “Population Fragmented Nuclei (%)” value [1] was 8% and the “Population Healthy Nuclei (%)” value [1] was 78%. The “Population Hoechst High Intensity Objects (%)” value [1] was 9%, the “Population Membrane Permeable-Phenotype (%)” value [1] was 0% and the “Population Mitochondria Different-Phenotype (%)” value [1] was 37%. For the same compound, the “Population Mitotic Cells (%)” value [1] was 56%, the “Population Normal (%)” value [1] was 90% and the “Population Pyknosed Nuclei (%)” value [1] was 12%. The “Population Tubulin-Different-Phenotype (%)” value [1] was 28%, the “Total Cell Count” value [1] was 411 and the “Population Apoptotic (%)” value [2] was 40%. The “Population Fragmented Nuclei (%)” value [2] was 7%, the “Population Hoechst High Intensity Objects (%)” value [2] was 7% and the “Population Mitochondria Different-Phenotype (%)” value [2] was 64%. The “Population Mitotic Cells (%)” value [2] was 59%, the “Population Normal (%)” value [2] was 92% and the “Population Pyknosed Nuclei (%)” value [2] was 14%. The “Population Tubulin-Different-Phenotype (%)” value [2] was 29%, the “Total Cell Count” value [2] was 338 and the “Population Apoptotic (%)” value [3] was 38%. For the same compound, the “Population Fragmented Nuclei (%)” value [3] was 7%, the “Population Healthy Nuclei (%)” value [3] was 80% and the “Population Hoechst High Intensity Objects (%)” value [3] was 7%. The “Population Membrane Permeable-Phenotype (%)” value [3] was 0%, the “Population Mitochondria Different-Phenotype (%)” value [3] was 47% and the “Population Mitotic Cells (%)” value [3] was 61%. For the same compound, the “Population Normal (%)” value [3] was 92%, the “Population Pyknosed Nuclei (%)” value [3] was 12% and the “Population Tubulin-Different-Phenotype (%)” value [3] was 48%. For the same compound, the “Total Cell Count” value [3] was 404, the “Population Apoptotic (%)” value [4] was 65% and the “Population Fragmented Nuclei (%)” value [4] was 6%. The “Population Healthy Nuclei (%)” value [4] was 69%, the “Population Hoechst High Intensity Objects (%)” value [4] was 16% and the “Population Mitochondria Different-Phenotype (%)” value [4] was 71%. For the same compound, the “Population Mitotic Cells (%)” value [4] was 34%, the “Population Normal (%)” value [4] was 83% and the “Population Pyknosed Nuclei (%)” value [4] was 23%. For the same compound, the “Population Tubulin-Different-Phenotype (%)” value [4] was 41%, the “Total Cell Count” value [4] was 291 and the “Population Apoptotic (%)” value [5] was 29%. For the same compound, the “Population Fragmented Nuclei (%)” value [5] was 8%, the “Population Healthy Nuclei (%)” value [5] was 80% and the “Population Hoechst High Intensity Objects (%)” value [5] was 5%. For the same compound, the “Population Membrane Permeable-Phenotype (%)” value [5] was 1%, the “Population Mitochondria Different-Phenotype (%)” value [5] was 19% and the “Population Mitotic Cells (%)” value [5] was 70%. For the same compound, the “Population Normal (%)” value [5] was 94%, the “Population Pyknosed Nuclei (%)” value [5] was 11% and the “Population Tubulin-Different-Phenotype (%)” value [5] was 18%. The “Total Cell Count” value [5] was 510, the “Population Apoptotic (%)” value [6] was 43% and the “Population Fragmented Nuclei (%)” value [6] was 7%. For the same compound, the “Population Healthy Nuclei (%)” value [6] was 84%, the “Population Membrane Permeable-Phenotype (%)” value [6] was 0% and the “Population Mitochondria Different-Phenotype (%)” value [6] was 44%. For the same compound, the “Population Mitotic Cells (%)” value [6] was 56%, the “Population Pyknosed Nuclei (%)” value [6] was 7% and the “Population Tubulin-Different-Phenotype (%)” value [6] was 22%. For the same compound, the “Total Cell Count” value [6] was 403, the “Population Apoptotic (%)” value [7] was 33% and the “Population Fragmented Nuclei (%)” value [7] was 9%. The “Population Healthy Nuclei (%)” value [7] was 80%, the “Population Hoechst High Intensity Objects (%)” value [7] was 6% and the “Population Membrane Permeable-Phenotype (%)” value [7] was 0%. For the same compound, the “Population Mitochondria Different-Phenotype (%)” value [7] was 36%, the “Population Mitotic Cells (%)” value [7] was 66% and the “Population Normal (%)” value [7] was 93%. The “Population Pyknosed Nuclei (%)” value [7] was 10%, the “Population Tubulin-Different-Phenotype (%)” value [7] was 32% and the “Total Cell Count” value [7] was 478. For the same compound, the “Population Apoptotic (%)” value [8] was 63%, the “Population Fragmented Nuclei (%)” value [8] was 10% and the “Population Healthy Nuclei (%)” value [8] was 73%. For the same compound, the “Population Hoechst High Intensity Objects (%)” value [8] was 17%, the “Population Membrane Permeable-Phenotype (%)” value [8] was 1% and the “Population Mitochondria Different-Phenotype (%)” value [8] was 58%. For the same compound, the “Population Mitotic Cells (%)” value [8] was 36%, the “Population Normal (%)” value [8] was 82% and the “Population Pyknosed Nuclei (%)” value [8] was 16%. The “Population Tubulin-Different-Phenotype (%)” value [8] was 29%, the “Total Cell Count” value [8] was 332 and the “Population Apoptotic (%)” value [9] was 30%. The “Population Fragmented Nuclei (%)” value [9] was 11%, the “Population Healthy Nuclei (%)” value [9] was 81% and the “Population Hoechst High Intensity Objects (%)” value [9] was 2%. For the same compound, the “Population Membrane Permeable-Phenotype (%)” value [9] was 1%, the “Population Mitochondria Different-Phenotype (%)” value [9] was 11% and the “Population Mitotic Cells (%)” value [9] was 69%. The “Population Normal (%)” value [9] was 97%, the “Population Pyknosed Nuclei (%)” value [9] was 6% and the “Population Tubulin-Different-Phenotype (%)” value [9] was 13%. The “Total Cell Count” value [9] was 878, the “Population Apoptotic (%)” value [10] was 38% and the “Population Fragmented Nuclei (%)” value [10] was 14%. For the same compound, the “Population Healthy Nuclei (%)” value [10] was 79%, the “Population Hoechst High Intensity Objects (%)” value [10] was 4% and the “Population Mitochondria Different-Phenotype (%)” value [10] was 23%. For the same compound, the “Population Mitotic Cells (%)” value [10] was 61%, the “Population Normal (%)” value [10] was 95% and the “Population Pyknosed Nuclei (%)” value [10] was 5%. For the same compound, the “Population Tubulin-Different-Phenotype (%)” value [10] was 12%, the “Total Cell Count” value [10] was 608 and the “Population Apoptotic (%)” value [11] was 26%. For the same compound, the “Population Fragmented Nuclei (%)” value [11] was 14%, the “Population Healthy Nuclei (%)” value [11] was 78% and the “Population Hoechst High Intensity Objects (%)” value [11] was 4%. For the same compound, the “Population Membrane Permeable-Phenotype (%)” value [11] was 1%, the “Population Mitochondria Different-Phenotype (%)” value [11] was 23% and the “Population Mitotic Cells (%)” value [11] was 73%. The “Population Normal (%)” value [11] was 95%, the “Population Pyknosed Nuclei (%)” value [11] was 6% and the “Population Tubulin-Different-Phenotype (%)” value [11] was 20%. For the same compound, the “Total Cell Count” value [11] was 734, the “Population Apoptotic (%)” value [12] was 47% and the “Population Fragmented Nuclei (%)” value [12] was 16%. For the same compound, the “Population Healthy Nuclei (%)” value [12] was 73%, the “Population Hoechst High Intensity Objects (%)” value [12] was 10% and the “Population Mitochondria Different-Phenotype (%)” value [12] was 40%. For the same compound, the “Population Mitotic Cells (%)” value [12] was 52%, the “Population Normal (%)” value [12] was 89% and the “Population Pyknosed Nuclei (%)” value [12] was 9%. For the same compound, the “Population Tubulin-Different-Phenotype (%)” value [12] was 23% and the “Total Cell Count” value [12] was 383.
